From ChEMBL document CHEMBL1154451, “Simple and efficient synthesis of novel glycosyl thiourea derivatives as potential antitumor agents” (Eur J Med Chem, 2008) come the findings set out here.

Experiment [1] can be described thus: Cytotoxicity against human PG cells after 48 hrs by MTT assay. Type of experiment: functional, cell-based. Put shortly: (§1)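 Tumour cells seeded at 3–5 × 10⁴ cells/mL and cultured 24 h, then medium containing test compound at various concentrations added (plain medium for controls). Exposure 48 h, followed by MTT read-out with absorbance measured at 490 nm. EC50 values reported; compounds tested up to […].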
On the technique in general: Formazan colour is commonly taken as a measure of viable cells.

Another experiment relates to Bel-7402. Briefly: Cytotoxicity against human Bel7402 cells after 48 hrs by MTT assay. In kind it is functional, cell-based. Particulars: Bel-7402, 48 h. Put shortly:
as §1

Molecules are shown by their SMILES.

For orientation: EC50 means the concentration giving half of the maximal effect. A high value points to a less potent agent. For the molecule `Cc1cn([C@H]2C[C@H](N=[N+]=[N-])[C@@H](CO)O2)c(=O)[nH]c1=O` [ZIDOVUDINE], the concentration for a half-maximal effect (EC50) amounted to 580 nM in experiment [1] and 4.62 µM with Bel-7402.
